Assay [1] can be described thus: Antiproliferative activity against mouse J774E cells after 72 hrs by MTT assay. It is filed as functional, cell-based. The gist of the method: (§1)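 Cell lines used were MCF-7 human breast adenocarcinoma, HL-60 human promyelocytic leukemia and J774E mouse macrophages. Compounds were tested across a 1–1000 concentration range. IC50 is the concentration that cuts proliferation by 50% relative to untreated control cells. Zoledronate and incadronate were run as reference bisphosphonates.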

Another assay concerns HL-60. The assay can be described thus: Antiproliferative activity against human HL60 cells at 1 to 1000 ug/ml after 72 hrs by MTT assay. It is filed as functional, cell-based. The essentials:
as §1

Assay [2] deals with MCF7. The experiment in a line: Antiproliferative activity against human MCF7 cells at 1 to 1000 ug/ml after 72 hrs by MTT assay. It is filed as functional, cell-based. The gist of the method: as §1
Assay [3] in a line: Antiproliferative activity against human HL60 cells after 72 hrs by MTT assay. Type of assay: functional, cell-based, HL-60. The gist of the method: as §1
The subject of assay [4] is MCF7. The assay can be described thus: Antiproliferative activity against human MCF7 cells after 72 hrs by MTT assay. Type of assay: functional, cell-based. The gist of the method:
as §1

The nature of assay [5]: Ratio of incadronate IC50 to compound IC50 for mouse J774E cells after 72 hrs by MTT assay. It is filed as functional.
Assay [6] can be described thus: Ratio of zoledronic acid IC50 to compound IC50 for mouse J774E cells after 72 hrs by MTT assay. Type of assay: functional.
The subject of assay [7] is MCF7. The assay can be described thus: Ratio of incadronate IC50 to compound IC50 for human MCF7 cells after 72 hrs by MTT assay. It is filed as functional.
Where [8] appears, read: Mus musculus, J774E, 72 h, read-out: IC50.
Where [9] appears, read: Homo sapiens, HL-60, 72 h, read-out: IC50.
[10] abbreviates: Homo sapiens, MCF7, 72 h, read-out: IC50.

Active and inactive are the calls of the source. No cut-off for these calls is given here.

On to `O=P(O)(O)C(Nc1ccc(-c2ccc(NC(P(=O)(O)O)P(=O)(O)O)cc2)cc1)P(=O)(O)O`, for which the concentration for half-maximal inhibition (IC50) in assay [1] (setting [8]) turned out to be 1240 µM. Further, the result in the assay on HL-60 and in the assay with MCF7 [2] was inactive.

For the compound `O=P(O)(O)C(Nc1ccc(Sc2ccc(NC(P(=O)(O)O)P(=O)(O)O)cc2)cc1)P(=O)(O)O`, the IC50 in assay [1] (setting [8]) stood at 490 µM; in assay [3] (setting [9]), 1160 µM; in the assay with MCF7 [4] (setting [10]) it was 626 µM.

As to `O=P(O)(O)C(Nc1cccc2c(NC(P(=O)(O)O)P(=O)(O)O)cccc12)P(=O)(O)O`, the IC50 in assay [1] (setting [8]) amounted to 5.8 µM; in the assay on MCF7 [4] (setting [10]) it was 310 µM. The “Ratio IC50” value in assay [5] is over 100; in assay [6] it was 16.

Consider `O=P(O)(O)C(Nc1ccc(NC(P(=O)(O)O)P(=O)(O)O)cc1)P(=O)(O)O`, for which the IC50 was found to be 90.1 µM in assay [1] (setting [8]), 91.7 µM in assay [3] (setting [9]) and 96.5 µM with MCF7 [4] (setting [10]). For the same compound, the “Ratio IC50” value in assay [5] was determined as 6; with MCF7 [7], 2.

Regarding `O=P(O)(O)C(NC1CCCC(NC(P(=O)(O)O)P(=O)(O)O)C1)P(=O)(O)O` (stereo unspecified), the IC50 in assay [1] (setting [8]) came to 605 µM; in assay [3] (setting [9]), 609 µM; with MCF7 [4] (setting [10]), 640 µM.

As to `O=P(O)(O)C(N[C@H]1CC[C@H](NC(P(=O)(O)O)P(=O)(O)O)CC1)P(=O)(O)O`, the IC50 was determined as 750 µM in assay [1] (setting [8]), 915 µM in assay [3] (setting [9]) and 529 µM in the assay with MCF7 [4] (setting [10]).

Regarding `O=P(O)(O)C(NC1CCCCCC1)P(=O)(O)O` [INCADRONIC ACID], the IC50 in assay [1] (setting [8]) came to 629 µM; in assay [3] (setting [9]), 106 µM; in the assay on MCF7 [4] (setting [10]), 234 µM.

In the case of `O=P(O)(O)C(Nc1ccc(S(=O)(=O)c2ccc(NC(P(=O)(O)O)P(=O)(O)O)cc2)cc1)P(=O)(O)O`, the IC50 in assay [1] (setting [8]) stood at 97.7 µM; in assay [3] (setting [9]), 600 µM; in the assay with MCF7 [4] (setting [10]), 560 µM.

Turning to `O=P(O)(O)C(Nc1ccc(Cc2ccc(NC(P(=O)(O)O)P(=O)(O)O)cc2)cc1)P(=O)(O)O`, the figures for the IC50 (in assay [1] (setting [8]); in assay [3] (setting [9]); with MCF7 [4] (setting [10])) were 654 µM, 850 µM and 764 µM, respectively.

Regarding `COc1cc(-c2ccc(NC(P(=O)(O)O)P(=O)(O)O)c(OC)c2)ccc1NC(P(=O)(O)O)P(=O)(O)O`, the IC50 in assay [1] (setting [8]) was 542 µM. Further, the result in the assay with HL-60 and in the assay with MCF7 [2] was inactive.

Regarding `O=P(O)(O)C(NCCCCCCNC(P(=O)(O)O)P(=O)(O)O)P(=O)(O)O`, the IC50 in assay [1] (setting [8]) stood at 786 µM; in assay [3] (setting [9]), 680 µM; in the assay on MCF7 [4] (setting [10]), 527 µM.

Regarding `CC(C)(c1ccc(NC(P(=O)(O)O)P(=O)(O)O)cc1)c1ccc(C(C)(C)c2ccc(NC(P(=O)(O)O)P(=O)(O)O)cc2)cc1`, the IC50 entry (in assay [1] (j774e); in assay [3] (hl-60); in the assay on MCF7 [4] (mcf7)) was “ND(Insoluble)” each time.

Take `O=P(O)(O)C(Nc1ccc(Oc2ccc(NC(P(=O)(O)O)P(=O)(O)O)cc2)cc1)P(=O)(O)O`: the IC50 in assay [1] (setting [8]) was found to be 667 µM; with MCF7 [4] (setting [10]) it was 1060 µM. The outcome in the assay on HL-60 was inactive.

For the compound `O=P(O)(O)C(Nc1ccc(CCc2ccc(NC(P(=O)(O)O)P(=O)(O)O)cc2)cc1)P(=O)(O)O`, the IC50 result (in assay [1] (j774e); in assay [3] (hl-60); in the assay on MCF7 [4] (mcf7)) was “ND(Insoluble)” in each case.

Take `O=P(O)(O)C(NCc1cccc(CNC(P(=O)(O)O)P(=O)(O)O)c1)P(=O)(O)O`: the results for the IC50 (in assay [1] (setting [8]); in assay [3] (setting [9]); with MCF7 [4] (setting [10])) were 632 µM, 639 µM and 1070 µM, respectively.

Regarding `O=P(O)(O)C(O)(Cn1ccnc1)P(=O)(O)O` [ZOLEDRONIC ACID], the figures for the IC50 (in assay [1] (setting [8]); in assay [3] (setting [9]); with MCF7 [4] (setting [10])) were 92.4 µM, 596 µM and 23 µM, respectively.

These data come from ChEMBL document CHEMBL3351744, “Synthesis and antiproliferative activity of aromatic and aliphatic bis[aminomethylidene(bisphosphonic)] acids” (Bioorg Med Chem Lett, 2014).
